Data from ChEMBL document CHEMBL1140571, “New 1,8-naphthyridine and quinoline derivatives as CB2 selective agonists” (Bioorg Med Chem Lett, 2007).

Tests used:
[1] = species on record: Homo sapiens; experiment: Selectivity for human CB2 over human CB1
[2] = molecular target: Cannabinoid receptor 1 (Homo sapiens, UniProt P21554); experiment: biochemical; assay type: cell-based, HEK293
[3] = molecular target: Cannabinoid receptor 2 (Homo sapiens, UniProt P34972); experiment: Displacement of [3H]CP-55940 from human recombinant CB2 receptor expressed in HEK293 cells; assay type: cell-based
Sequence of Cannabinoid receptor 2 (P34972 whole entry): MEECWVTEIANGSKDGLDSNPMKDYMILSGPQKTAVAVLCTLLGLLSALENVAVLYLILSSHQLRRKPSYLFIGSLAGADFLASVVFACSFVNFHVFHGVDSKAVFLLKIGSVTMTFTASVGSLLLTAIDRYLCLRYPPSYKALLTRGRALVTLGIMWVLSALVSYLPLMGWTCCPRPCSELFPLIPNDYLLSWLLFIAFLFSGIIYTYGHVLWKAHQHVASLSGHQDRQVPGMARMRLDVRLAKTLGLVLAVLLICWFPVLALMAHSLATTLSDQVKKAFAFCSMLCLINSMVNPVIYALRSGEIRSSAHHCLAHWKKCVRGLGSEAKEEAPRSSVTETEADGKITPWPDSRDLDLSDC

[4] = tested on: Mus musculus; experiment: Antinociceptive activity in Swiss Albino mouse assessed as licking latency time at 50 mg/kg, po after 15 mins by hot plate test; assay type: functional
In short: (§1)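 Mice held at 22 ± 1 °C on a 12 h light/dark cycle and given oral doses in CMC vehicle. In the hot-plate test the container was kept at 52.5 ± 0.1 °C and the endpoint was licking of the fore or hind paws, timed before dosing and after it. Pretest scorers below 12 s or above 18 s were rejected. Cut-off 45 s. AM630 0.6 mg/kg po given simultaneously. Mean ± SEM, ANOVA with Fisher PLSD, P<0.05.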

[5] = tested on: Mus musculus; experiment: Antinociceptive activity in Swiss Albino mouse assessed as licking latency time at 30 mg/kg, po after 15 mins by hot plate test; assay type: functional; in short: as §1
[6] = tested on: Mus musculus; experiment: Antinociceptive activity in Swiss Albino mouse assessed as licking latency time at 30 mg/kg, po after 30 mins by hot plate test; assay type: functional; in short: as §1
[7] = tested on: Mus musculus; experiment: Antinociceptive activity in Swiss Albino mouse assessed as licking latency time at 50 mg/kg, po after 30 mins by hot plate test; assay type: functional; in short: as §1
[8] = tested on: Mus musculus; experiment: Effect on motor coordination in Swiss Albino mouse at 50 mg/kg, po after 30 mins by rotarod test; assay type: organism-based; design: dose 50 mg/kg, route oral; conditions: in vivo, 0.5 h
In short: (§2)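 Mice were dosed orally in CMC vehicle and tested on a rotarod with a 3 cm diameter non-slip rotating rod, counting falls before dosing and at 15, 30 and 45 min after. Pretest scorers below 3 or above 6 falls were rejected. Ten mice per group. Mean ± SEM, ANOVA with Fisher PLSD, P<0.05.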

[9] = tested on: Mus musculus; experiment: Effect on Swiss Albino mouse assessed as licking latency time at 0.06 mg/kg, po after 15 mins by hot plate test; assay type: functional
[10] = tested on: Mus musculus; experiment: Effect on motor coordination in Swiss Albino mouse at 50 mg/kg, po after 45 mins by rotarod test; assay type: organism-based; design: dose 50 mg/kg, route oral; conditions: in vivo, 0.75 h; in short: as §2
[11] = tested on: Mus musculus; experiment: Antinociceptive activity in Swiss Albino mouse assessed as licking latency time at 30 mg/kg, po after 45 mins by hot plate test; assay type: functional; in short: as §1
[12] = tested on: Mus musculus; experiment: Antinociceptive activity in Swiss Albino mouse assessed as licking latency time at 50 mg/kg, po in presence of CB2 antagonist AM630 after 45 mins; assay type: functional; in short: as §1
[13] = tested on: Mus musculus; experiment: Antinociceptive activity in Swiss Albino mouse assessed as licking latency time at 10 mg/kg, po after 15 mins by hot plate test; assay type: functional; in short: as §1
[14] = tested on: Mus musculus; experiment: Effect on motor coordination in Swiss Albino mouse at 50 mg/kg, po after 15 mins by rotarod test; assay type: organism-based; design: dose 50 mg/kg, route oral; conditions: in vivo, 0.25 h; in short: as §2
[15] = tested on: Mus musculus; experiment: Effect on Swiss Albino mouse assessed as licking latency time at 0.06 mg/kg, po after 30 mins by hot plate test; assay type: functional
[16] = tested on: Mus musculus; experiment: Antinociceptive activity in Swiss Albino mouse assessed as licking latency time at 50 mg/kg, po in presence of CB2 antagonist AM630 after 30 mins; assay type: functional; in short: as §1
[17] = tested on: Mus musculus; experiment: Antinociceptive activity in Swiss Albino mouse assessed as licking latency time at 50 mg/kg, po after 45 mins by hot plate test; assay type: functional; in short: as §1
[18] = tested on: Mus musculus; experiment: Antinociceptive activity in Swiss Albino mouse assessed as licking latency time at 10 mg/kg, po after 30 mins by hot plate test; assay type: functional; in short: as §1
[19] = tested on: Mus musculus; experiment: Effect on Swiss Albino mouse assessed as licking latency time at 0.06 mg/kg, po after 45 mins by hot plate test; assay type: functional
[20] = tested on: Mus musculus; experiment: Antinociceptive activity in Swiss Albino mouse assessed as licking latency time at 50 mg/kg, po in presence of CB2 antagonist AM630 after 15 mins; assay type: functional; in short: as §1
[21] = tested on: Mus musculus; experiment: Antinociceptive activity in Swiss Albino mouse assessed as licking latency time at 10 mg/kg, po after 45 mins by hot plate test; assay type: functional; in short: as §1

Sequence of Cannabinoid receptor 1 (P21554 whole entry): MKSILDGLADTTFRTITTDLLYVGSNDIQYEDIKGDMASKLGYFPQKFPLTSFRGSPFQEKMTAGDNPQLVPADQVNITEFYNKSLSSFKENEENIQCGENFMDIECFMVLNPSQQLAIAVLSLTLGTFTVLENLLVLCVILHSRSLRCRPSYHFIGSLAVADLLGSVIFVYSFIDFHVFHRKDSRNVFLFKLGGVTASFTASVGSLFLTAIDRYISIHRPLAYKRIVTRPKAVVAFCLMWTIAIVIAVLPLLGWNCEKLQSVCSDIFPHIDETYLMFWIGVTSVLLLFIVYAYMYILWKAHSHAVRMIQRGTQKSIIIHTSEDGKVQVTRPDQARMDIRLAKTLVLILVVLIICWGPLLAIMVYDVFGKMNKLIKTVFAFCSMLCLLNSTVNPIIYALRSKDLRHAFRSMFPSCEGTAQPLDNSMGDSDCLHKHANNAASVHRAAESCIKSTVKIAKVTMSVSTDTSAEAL

Row | Compound | Ratio Ki [1] | Ki [2] | Ki [3] | further results
1 | O=c1c2cn(Cc3ccccc3)c3ccccc3c-2nn1C1CCCCC1 | 0.78 | 620 nM | 790 nM | 
2 | COc1ccc2c(=O)c(C(=O)NC3CCCCC3)cn(CCN3CCOCC3)c2c1 | 37 | 2920 nM | 79 nM | 
3 | COc1ccc2c(=O)c(C(=O)NC3CCCCC3)cn(Cc3ccccc3)c2n1 | 51 | 560 nM | 11 nM | Activity [4]: 19.2 s; Activity [5]: 16.6 s; Activity [6]: 19.5 s; Activity [7]: 22.5 s; Activity [8]: 0.2; Activity [9]: 16.6 s; Activity [10]: 0.2; Activity [11]: 17.4 s; Activity [12]: 17.6 s; Activity [13]: 17.1 s; Activity [14]: 0.7; Activity [15]: 18 s; Activity [16]: 19.2 s; Activity [17]: 18.2 s; Activity [18]: 18.5 s; Activity [19]: 16.3 s; Activity [20]: 18.1 s; Activity [21]: 16.7 s
4 | O=C(NC1CCCCCC1)c1cn(Cc2ccccc2)c2ccccc2c1=O | 2.6 | 17 nM | 6.4 nM | 
5 | CCCCC/C=C\C/C=C\C/C=C\C/C=C\CCCC(=O)NCCCl | 0.06 | 5.3 nM | 95 nM | 
6 | COc1ccc(C(=O)c2c(C)n(CCN3CCOCC3)c3cc(I)ccc23)cc1 |  |  | 36 nM | 
7 | Nc1ccc2c(=O)cc(C(=O)NC3CCCCC3)n(Cc3ccccc3)c2n1 | 0.71 | 5600 nM | 7900 nM | 
8 | O=c1c2cn(CCN3CCOCC3)c3ccccc3c-2nn1-c1ccccc1 | 1.2 | 2800 nM | 2280 nM | 
9 | O=c1c2cn(Cc3ccccc3)c3cc(Cl)ccc3c-2nn1C1CCCCC1 | 0.34 | 560 nM | 1640 nM | 
10 | COc1ccc2c(=O)c(C(=O)NC3CCCCC3)cn(Cc3ccccc3)c2c1 |  |  | 79 nM | 
11 | CCCCCCC(C)(C)c1cc(O)c2c(c1)OC(C)(C)[C@@H]1CC=C(CO)C[C@@H]21 |  | 0.18 nM |  | 
12 | O=C(NC1CCCCCC1)c1cn(CCN2CCOCC2)c2ccccc2c1=O | 10.3 | 290 nM | 28 nM | 
13 | CN(C)c1ccc2c(=O)c(C(=O)NC3CCCCC3)cn(CCN3CCOCC3)c2n1 |  | > 5600 nM | 94 nM | 
14 | O=c1c2cn(CCN3CCOCC3)c3ccccc3c-2nn1C1CCCCC1 |  | > 5600 nM | > 7900 nM | 
